Data set [1] can be described thus: Antioxidant activity assessed as Fe2+ formation per nmol of compound by FRAP assay. The class given is functional. The essentials:
(§1)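 FRAP method: working reagent of acetate buffer, TPTZ solution and FeCl₃·6H₂O solution (25:2.5:2.5 by volume), warmed 30 min at 37 °C before addition. Absorbance read after 30 min at 30 s intervals. Trolox as reference antioxidant. Output is the antioxidant ratio, nmol Fe²⁺ per nmol compound, mean ± SD, n = 3.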

Data set [2] is described as follows: Antioxidant activity assessed as Fe2+ formation per nmol of compound by FRAP assay relative to trolox. In kind it is functional. The method, boiled down:
as §1

In data set [3] the test system is MCF7. The data set is described as follows: Cytotoxicity against human MCF7 cells after 48 hrs by MTT assay. The class given is functional, cell-based. As to conditions: MCF7, 48 h. The essentials:
(§2)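 Cells seeded at 1 ×10⁴ per well and allowed 24 h, then exposed 48 or 72 h. Medium replaced with fresh medium containing MTT at 0.5 mg/ml final, 3 h at 37 °C. MCF7 in phenol red-free RPMI-1640 with 10% FBS; hTERT-HME1 in RPMI-1640/mammary epithelial growth medium 90:10. IC₂₀ and IC₅₀ are means of 8 assays ± SD.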

Data set [4] in a line: Cytotoxicity against hTERT-HME1 cells after 72 hrs by MTT assay. In kind it is cell-based, Homo sapiens. As to conditions: for IC50: Homo sapiens, HME1, 72 h; for IC20 at 72 h: human, hTERT-HME1 cells. The method, boiled down:
as §2

Data set [5] has as its system MCF7. The data set can be described thus: Cytotoxicity against human MCF7 cells after 72 hrs by MTT assay. As to conditions: MCF7, 72 h. The class given is functional, cell-based. The method, boiled down: as §2
Data set [6] can be described thus: Cytotoxicity against hTERT-HME1 cells after 48 hrs by MTT assay. The class given is cell-based, Homo sapiens. As to conditions: for IC50: Homo sapiens, HME1, 48 h; for IC20 at 48 h: human, hTERT-HME1 cells. The method, boiled down:
as §2

Data set [7] in a line: Antioxidant activity in 2',7'-dichlorodihydrofluorescein diacetate-treated hTERT-HME1 cells assessed as reduction of H2O2 production at 100 uM during after 24 hrs by FACS analysis. The class given is functional, Homo sapiens. Set-up: scale not given: the % may be the effect or the level left. The method, boiled down:
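Mammary cells seeded at 0.75 ×10⁶ per 100-mm dish. Exposed to test agent or Trolox at […] (unit as printed) for 4, 8, 12, 24 and 48 h. Loaded with H₂DCFDA 15 min at 37 °C. Detached plus adherent cells resuspended in PBS; DCF read in FL1 on a FACScan. Output is the ratio of treated to DMSO-control fluorescence, mean ± SD, n = 3.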

We go through three compounds from ChEMBL document CHEMBL1158346, “Synthesis and antioxidant potential of novel synthetic benzophenone analogues” (Eur J Med Chem, 2009).

Activity calls are given as the source filed them. The rule behind the calls is not given here.

For the compound `O=C(c1ccc(O)c(O)c1)c1ccc2sc(=O)[nH]c2c1`, the Activity in data set [1] turned out to be 6.1 nmol. Also, the Ratio in data set [2] came to 2. In data set [3], this compound displayed an IC20 of 12.1 µM and an IC50 of 43.6 µM. In data set [4], the IC50 was 116 µM and the IC20 at 72 h came to 33.8 µM. In data set [5], the IC20 turned out to be 8.3 µM and the midpoint of inhibition, the IC50, lay at 28.1 µM. In data set [6], the IC50 amounted to 155 µM and the 20% effect level (IC20 at 48 h) was put at 43.5 µM.
Regarding `Cc1c(C)c2c(c(C)c1O)CCC(C)(C(=O)O)O2` (stereo not given) [TROLOX], the Activity in data set [7] is reported as 20%.
Regarding `O=C(c1ccc(O)cc1)c1ccc2sc(=O)[nH]c2c1`, in data set [1], the result was inactive. For the same compound, the IC20 in data set [3] stood at 44.5 µM; in data set [5] it was 37.8 µM. The IC50 in data set [3] came to 121 µM; in data set [4], 111 µM; in data set [5], 95.9 µM; in data set [6], 109 µM. The IC20 at 72 h in data set [4] turned out to be 78.4 µM. The compound further registered an IC20 at 48 h in data set [6] of 73.1 µM.
